Data: paper PMC5680101 (The journal of physical chemistry. B, 2017)
Like-named read-outs stand apart in the source and are kept apart here.

What was measured:
Type in all cases: binding, E. coli
[1] = biological target: OmpG (Escherichia coli, UniProt P76045, D245C); assay: biochemical; settings: for p (Hill coefficient): four-parameter Hill fit; for rmax: maximum anisotropy at detergent concentrations above the CMC; for rmax / rmin: pH 7.4; for Rh max: maximum hydrodynamic radius of the proteomicelle; for Dr slow: rotational diffusion coefficient under solvation conditions; for q (slope factor or transition steepness): calculated at the midpoint of the dissociation phase; for ΔRh: decrease in hydrodynamic radius as a result of detergent desolvation; for rmin: minimum anisotropy, extrapolated for the lowest detergent concentration; for Dr fast: rotational diffusion coefficient under desolvation conditions; for ΔG: ΔG = RT ln Kd
[2] = biological target: FhuA ΔC/Δ7L_30N (Escherichia coli, UniProt P06971); settings: for rmax: maximum anisotropy at detergent concentrations above the CMC; for rmax / rmin: pH 7.4; for rmin: minimum anisotropy, extrapolated for the lowest detergent concentration; for Dr fast: rotational diffusion coefficient under desolvation conditions; for Dr slow: rotational diffusion coefficient under solvation conditions
[3] = biological target: FhuA ΔC/Δ5L (Escherichia coli, UniProt P06971, DEL561-566/INS560[…], form not given); settings: for q (slope factor or transition steepness): calculated at the midpoint of the dissociation phase; for ΔRh: decrease in hydrodynamic radius as a result of detergent desolvation; for p (Hill coefficient): four-parameter Hill fit; for p (Hill coefficient) / rmax / rmin / Kd: 200 mM NaCl, 50 mM HEPES; for p (Hill coefficient) / Kd: pH 7.4, 24°C; for rmax: maximum anisotropy at detergent concentrations above the CMC; for rmax / rmin: pH 7.4; for Rh max: maximum hydrodynamic radius of the proteomicelle; for rmin: minimum anisotropy, extrapolated for the lowest detergent concentration; for Kd: read-out: Kd (apparent dissociation constant), midpoint of dose-dependent dissociation phase; for Dr fast: rotational diffusion coefficient under desolvation conditions; for ΔG: ΔG = RT ln Kd; for Dr slow: rotational diffusion coefficient under solvation conditions
[4] = biological target: FhuA ΔC/Δ5L_25N (Escherichia coli, UniProt P06971); settings: for rmax: maximum anisotropy at detergent concentrations above the CMC; for rmax / rmin: pH 7.4; for rmin: minimum anisotropy, extrapolated for the lowest detergent concentration; for Dr fast: rotational diffusion coefficient under desolvation conditions; for Dr slow: rotational diffusion coefficient under solvation conditions
[5] = biological target: acidic β-barrel proteins; assay: steady-state FP anisotropy, detergent desolvation, acidic β barrels; settings: physiological pH
Method in brief: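 Acidic β-barrels: FhuA ΔC/Δ5L, with a GS-rich single-Cys loop replacing turn T7, labeled with Texas Red C2 maleimide in 6 M Gdm-HCl. OmpG D224C labeled in 8 M urea at 1:20 protein:dye. Detergent-refolded protein diluted into wells of varying detergent spanning the CMC, 28 nM final protein. 15 min equilibration, kinetic steady-state anisotropy read, 24 h endpoints covered at 4°C.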

[6] = system: basic β-barrel proteins; assay: steady-state FP anisotropy, detergent desolvation, basic β barrels
Method in brief: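 Basic FhuA variants, C-terminal His6, labeled with 200 μM Texas Red C2 maleimide overnight at room temperature in 6 M Gdm-HCl. Denatured protein refolded by 50-fold dilution into 200 mM NaCl, 50 mM HEPES, pH 7.4, 4°C, detergent above CMC. Then diluted into wells of varying detergent, 28 nM final protein. 15 min equilibration, kinetic anisotropy read, 24 h endpoints at 4°C.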

[7] = 200 mM NaCl, 50 mM HEPES, pH 7.4, 24°C
[8] = read-out: Kd (apparent dissociation constant), midpoint of dose-dependent dissociation phase, 200 mM NaCl, 50 mM HEPES, pH 7.4, 24°C
[9] = calculated at the midpoint of the dissociation phase
[10] = decrease in hydrodynamic radius as a result of detergent desolvation
[11] = four-parameter Hill fit, 200 mM NaCl, 50 mM HEPES, pH 7.4, 24°C
[12] = maximum hydrodynamic radius of the proteomicelle

FhuA ΔC/Δ7L_30N, sequence (P06971 194-747, stated change not applied): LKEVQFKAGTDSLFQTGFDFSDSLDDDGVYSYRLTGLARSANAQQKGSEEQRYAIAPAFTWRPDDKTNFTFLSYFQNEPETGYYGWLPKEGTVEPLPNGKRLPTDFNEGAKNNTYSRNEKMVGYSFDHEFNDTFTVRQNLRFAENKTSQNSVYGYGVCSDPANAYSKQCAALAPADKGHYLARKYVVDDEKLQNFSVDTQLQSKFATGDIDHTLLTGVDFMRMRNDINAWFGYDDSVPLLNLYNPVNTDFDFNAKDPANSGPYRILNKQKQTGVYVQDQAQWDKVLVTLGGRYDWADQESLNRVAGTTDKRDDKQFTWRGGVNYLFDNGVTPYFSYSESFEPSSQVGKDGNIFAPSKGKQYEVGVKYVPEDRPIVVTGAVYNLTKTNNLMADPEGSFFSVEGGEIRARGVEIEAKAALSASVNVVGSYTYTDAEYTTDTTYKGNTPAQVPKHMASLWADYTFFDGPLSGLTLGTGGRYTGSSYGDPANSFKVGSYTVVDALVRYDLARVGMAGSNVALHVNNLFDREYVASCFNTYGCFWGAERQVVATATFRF
FhuA ΔC/Δ5L_25N, sequence (P06971 194-747, stated change not applied): as above
FhuA ΔC/Δ5L, sequence (P06971 194-747, stated change not applied): as above
OmpG, sequence (P76045 22-301 D245C): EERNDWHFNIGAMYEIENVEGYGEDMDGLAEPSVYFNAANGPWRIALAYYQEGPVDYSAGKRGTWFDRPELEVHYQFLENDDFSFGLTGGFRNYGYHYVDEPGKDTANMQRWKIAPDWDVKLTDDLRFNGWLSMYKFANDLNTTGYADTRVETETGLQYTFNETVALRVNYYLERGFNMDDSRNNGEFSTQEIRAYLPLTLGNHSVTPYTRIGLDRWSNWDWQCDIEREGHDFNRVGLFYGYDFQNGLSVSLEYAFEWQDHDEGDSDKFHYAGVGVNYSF

With `C[C@H](CCC(=O)NCCC[N+](C)(C)CCCS(=O)(=O)[O-])[C@H]1CC[C@H]2[C@@H]3[C@H](O)C[C@@H]4C[C@H](O)CC[C@]4(C)[C@H]3C[C@H](O)[C@]12C` [CHAPS] the “p (Hill coefficient)” value [1, 7] was ~1.6, the rmax ([1]; 200 mM NaCl, 50 mM HEPES) was 0.318 ± 0.002 and the Rh max [1] was 2.5 nm. For the same compound, the Kd [1, 8] was < 600 µM, the Dr slow [1] was 1.0 ± 0.1 10^7 s^−1 and the rmax ([2]; 200 mM NaCl, 50 mM HEPES) was ~0.17. For the same compound, the rmin ([2]; 200 mM NaCl, 50 mM HEPES) was ~0.16, the Dr fast [2] was ~6.0 10^7 s^−1 and the Dr slow [2] was ~5.2 10^7 s^−1. The “q (slope factor or transition steepness)” value [3] was 0.015 mM⁻¹, the ΔRh [3] was 0.77 ± 0.18 nm and the “p (Hill coefficient)” value [3] was 1.7 ± 0.6. The rmax [3] was 0.292 ± 0.004, the Rh max [3] was 2.2 nm and the rmin [3] was 0.172 ± 0.048. For the same compound, the Kd [3] was 3300 ± 1800 µM, the Dr fast [3] was 1.5 ± 0.1 10^7 s^−1 and the ΔG [3] was -3.4 ± 0.5 kcal/mol. For the same compound, the rmax ([4]; 200 mM NaCl, 50 mM HEPES) was ~0.17, the rmin ([4]; 200 mM NaCl, 50 mM HEPES) was ~0.15 and the Dr fast [4] was ~6.6 10^7 s^−1. The Dr slow [4] was ~5.2 10^7 s^−1.

For `CCCCCCCCCCO[C@@H]1O[C@H](CO)[C@@H](O[C@H]2O[C@H](CO)[C@@H](O)[C@H](O)[C@H]2O)[C@H](O)[C@H]1O` [DM, n-decyl-β-D-maltoside], the Kd [1] was 1800 ± 400 µM, the “q (slope factor or transition steepness)” value [1] was 0.064 mM⁻¹ and the ΔRh [1] was 0.95 ± 0.04 nm. For the same compound, the “p (Hill coefficient)” value [1, 7] was 4.1 ± 1.2, the rmax ([1]; 200 mM NaCl, 50 mM HEPES) was 0.327 ± 0.001 and the Rh max [1] was 2.6 nm. For the same compound, the rmin ([1]; 200 mM NaCl, 50 mM HEPES) was 0.214 ± 0.005, the Dr fast [1] was 3.5 ± 0.2 10^7 s^−1 and the Dr slow [1] was 0.89 ± 0.02 10^7 s^−1. For the same compound, the ΔG [1] was -3.7 ± 0.1 kcal/mol, the Kd [5] was ~1800 µM and the “q (slope factor or transition steepness)” value [2, 9] was 1.07 mM⁻¹. For the same compound, the ΔRh [2, 10] was 1.0 ± 0.1 nm, the “p (Hill coefficient)” value [2, 11] was 27 ± 6 and the rmax ([2]; 200 mM NaCl, 50 mM HEPES) was 0.312 ± 0.001. It also gave a Rh max [2, 12] of 2.4 nm, a rmin ([2]; 200 mM NaCl, 50 mM HEPES) of 0.168 ± 0.007 and a Kd [2, 8] of 900 ± 100 µM. The Dr fast [2] was 1.0 ± 0.1 10^7 s^−1, the Dr slow [2] was 5.5 ± 0.4 10^7 s^−1 and the ΔG ([2]; ΔG = RT ln Kd) was -4.1 ± 0.1 kcal/mol. For the same compound, the “q (slope factor or transition steepness)” value [3] was 0.072 mM⁻¹, the ΔRh [3] was 1.6 ± 0.1 nm and the “p (Hill coefficient)” value [3] was 3.5 ± 0.5. For the same compound, the rmax [3] was 0.360 ± 0.001, the Rh max [3] was 3.3 nm and the rmin [3] was 0.219 ± 0.005. For the same compound, the Kd [3] was 1700 ± 100 µM, the Dr fast [3] was 3.3 ± 0.2 10^7 s^−1 and the Dr slow [3] was 0.44 ± 0.01 10^7 s^−1. For the same compound, the ΔG [3] was -3.8 ± 0.1 kcal/mol, the “q (slope factor or transition steepness)” value [4, 9] was 1.30 mM⁻¹ and the ΔRh [4, 10] was 1.5 ± 0.1 nm. For the same compound, the “p (Hill coefficient)” value [4, 11] was 27 ± 3, the rmax ([4]; 200 mM NaCl, 50 mM HEPES) was 0.343 ± 0.002 and the Rh max [4, 12] was 3.0 nm. For the same compound, the rmin ([4]; 200 mM NaCl, 50 mM HEPES) was 0.166 ± 0.003, the Kd [4, 8] was 900 ± 100 µM and the Dr fast [4] was 5.6 ± 0.2 10^7 s^−1. The Dr slow [4] was 0.66 ± 0.03 10^7 s^−1, the ΔG ([4]; ΔG = RT ln Kd) was -4.1 ± 0.1 kcal/mol and the Hill cooperativity p ([6]; basic FhuA proteins, pH 7.4) was ~ 27. The Kd ([6]; physiological pH) was ~900 µM.

In the case of `CCCCCCCCO[C@@H]1O[C@H](CO)[C@@H](O)[C@H](O)[C@H]1O` [OG, n-octyl-β-D-glucoside], the “q (slope factor or transition steepness)” value [1] is reported as 0.017 mM⁻¹, the ΔRh [1] is reported as 1.0 ± 0.1 nm and the “p (Hill coefficient)” value [1, 7] is reported as 4.9 ± 0.5. For the same compound, the rmax ([1]; 200 mM NaCl, 50 mM HEPES) was 0.306 ± 0.001, the Rh max [1] was 2.4 nm and the rmin ([1]; 200 mM NaCl, 50 mM HEPES) was 0.153 ± 0.002. The Kd [1, 8] was 11000 ± 1000 µM, the Dr fast [1] was 6.4 ± 0.1 10^7 s^−1 and the Dr slow [1] was 1.2 ± 0.1 10^7 s^−1. For the same compound, the ΔG [1] was -2.7 ± 0.1 kcal/mol, the rmax ([2]; 200 mM NaCl, 50 mM HEPES) was ~0.17 and the rmin ([2]; 200 mM NaCl, 50 mM HEPES) was ~0.15. The Dr fast [2] was ~6.6 10^7 s^−1, the Dr slow [2] was ~5.2 10^7 s^−1 and the anisotropy signal ([3]; acidic FhuA proteins refolded in detergent) was ~ 0.3. The “q (slope factor or transition steepness)” value [3] was 0.013 mM⁻¹, the ΔRh [3] was 0.80 ± 0.02 nm and the “p (Hill coefficient)” value [3] was 5.3 ± 0.9. The rmax [3] was 0.291 ± 0.002, the Rh max [3] was 2.2 nm and the rmin [3] was 0.162 ± 0.002. For the same compound, the Kd [3] was 13000 ± 1000 µM, the Dr fast [3] was 5.8 ± 0.1 10^7 s^−1 and the Dr slow [3] was 1.5 ± 0.1 10^7 s^−1. It also gave a ΔG [3] of -2.5 ± 0.1 kcal/mol, a rmax ([4]; 200 mM NaCl, 50 mM HEPES) of ~0.17 and a rmin ([4]; 200 mM NaCl, 50 mM HEPES) of ~0.15. For the same compound, the Dr fast [4] was ~6.6 10^7 s^−1 and the Dr slow [4] was ~5.2 10^7 s^−1.
